Screens from PubChem BioAssay.
Rows were chosen to be rich in hits. Some 1.2% of all compounds tested hit in one or more screens of this group.
bovine MsrA act: bovine MsrA enzyme activators, primary screen, biochemical, absorbance, HTS. Methionine sulfoxide reductase A (Bos taurus). purified bovine MsrA, absorbance read-out. activation, % at 10.6 µM. hit rate 0.3% among 360,000. AID 602163, 2012; in the data active means activation above about 7.5%;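 further: 0% = vehicle and 100% = reference activator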
procasp7 counter: procaspase-7 activators, primary screen, counter-screen for procaspase-3 activator project, biochemical, absorbance, HTS, human; Caspase-7 (Homo sapiens), P55210; recombinant procaspase-7, Ac-DEVD-pNA absorbance 405 nm; D23A/D198A/D206A triple mutant, cannot self-cleave; scale: DMSO 0, 5 µM enzyme 100; activation, % at 8.5 µM; hit rate 0.093% among 330,000; AID 463210, 2010;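 active means percent activation above the screen-wide mean plus 3 SD, cut at about 25% in these data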
Target sequence (P55210 whole entry D23A/D198A/D206A): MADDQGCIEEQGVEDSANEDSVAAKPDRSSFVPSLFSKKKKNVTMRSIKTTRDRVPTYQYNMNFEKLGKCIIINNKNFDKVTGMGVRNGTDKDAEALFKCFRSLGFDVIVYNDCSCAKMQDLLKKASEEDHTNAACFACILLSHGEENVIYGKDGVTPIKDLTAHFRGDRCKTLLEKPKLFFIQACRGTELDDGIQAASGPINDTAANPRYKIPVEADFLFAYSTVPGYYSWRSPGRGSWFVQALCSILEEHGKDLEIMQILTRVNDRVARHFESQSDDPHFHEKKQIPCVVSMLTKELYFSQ
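Assay system: Uncleavable procaspase-7 mutant enzyme | Input: 2 µM procaspase-7 mutant as dispensed | Timing: 1 h compound preincubation, 2 h substrate cleavage, 25 °C | Repeats: One well per compound | Control set: DMSO wells as 0%, DMSO with 5 µM added PC-7 as 100% | Technique: Epi-absorbance of released pNA at 405 nm, two timepoints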
MsrA inhibitor: bovine MsrA enzyme inhibitors, primary screen, biochemical, absorbance, HTS; Methionine sulfoxide reductase A (Bos taurus); purified bovine MsrA, absorbance read-out; inhibition, % at 15.5 µM; hit rate 0.75% among 360,000; AID 651718, 2012;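 further: 0% = vehicle wells with enzyme and 100% = reference inhibitor wells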
proCasp3 act: activators of human procaspase-3 D3A mutant, primary screen, biochemical, absorbance, PC-3 D3A mutant, single concentration. recombinant procaspase-3 D3A, Ac-DEVD-pNA absorbance 405 nm. AID 463141, 2010. Caspase-3 (Homo sapiens), P42574. hit rate 0.11% among 330,000. activation, % at 8.5 µM;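 active means activation above the mean of all tested compounds plus 3 SD, cut at about 21% in these data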;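 further: 0% = DMSO alone and 100% = DMSO wells spiked with extra 5 µM PC-3 D3A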
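assay system = Procaspase-3 D3A mutant | signal = absorbance at 405 nm, 0 and 120 min | times = 1 h preincubation plus 2 h reaction at 25 °C | repeats = single replicate | read-out = % activation between DMSO and enzyme-spiked controls | medium = Zinc-free HEPES saline buffer with Triton X-100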
MsrA inh confirm: bovine MsrA inhibitors, retest, confirmation, biochemical, absorbance, HTS; shares compounds with MsrA inhibitor; purified bovine MsrA, absorbance read-out; inhibition, % at 15.5 µM; hit rate 41% among 2,300;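 further: coupled to thioredoxin reductase with NADPH and selenocystamine and DMSO as substrate; 0% = vehicle only and 100% = full effect of reference inhibitor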
* = called active by the depositor; · = not tested or not shown. Unless noted, no stated cut-off is given here; in the data, active means inhibition above about 4.5%; inactive means the rest.

SMILES | bovine MsrA act | procasp7 counter | MsrA inhibitor | proCasp3 act | MsrA inh confirm
Cc1[nH]c2ccccc2c1CC(=O)Nc1ccc(Nc2cccnc2)c(-c2ccc(C(C)(C)C)cc2)c1 | · | · | 3 | · | ·
CC(C)c1ccc(C(=O)Nc2ccc(S(=O)(=O)NC3=NCCCCC3)cc2)cc1 | 2 | · | 1 | · | ·
COc1ccc(/C=N/Nc2ccccn2)cc1O | -5 | -10 | 6.1* | -2 | 3
COC(=O)[C@]12C[C@H](CC(=O)NCc3cccc(C(F)(F)F)c3)C(=O)N(Cc3ccc4c(c3)OCO4)C1=C[C@H](C(C)(C)C)O[C@@H]2C | · | · | 0 | · | ·
C[C@@H]1CN(c2ccc(N3CCNC[C@@H]3C)cc2C#N)CCN1Cc1ccccc1 | · | · | 0 | · | ·
CCN(CC)c1ccc(/C=N/n2c(C)cc(C)cc2=O)cc1 | -6 | 1 | 5.1* | 8 | 4
COc1ccc(OC)c(/C=C/C(=O)N2CCN(S(=O)(=O)c3cc(C)ccc3C)CC2)c1 | -1 | 12 | 2 | 1 | ·
CCS(=O)(=O)Nc1cccc(C2=NN(C(=O)c3ccco3)C(c3ccco3)C2)c1 (stereo not given) | -3 | -11 | 3 | -1 | ·
CCCCc1c(-c2ccccc2OC)ncn1Cc1c(Cl)cccc1Cl | · | · | 0 | · | ·
CCOC(=O)c1c(NC(=O)COC(=O)/C=C/c2ccco2)sc2c1CC(C)(C)NC2(C)C | -3 | 6 | 8.7* | 4 | 15*
O=C(O)c1cccc(Cn2c(Cl)c(/C=N/NC(=O)c3ccccc3Cl)sc2=O)c1 | -4 | 0 | 4 | 2 | ·
CCCSc1nc(N2CCOCC2)c2c(c1C#N)CCCC2 | -4 | 1 | 13* | -2 | 11*
CCOc1ccccc1-c1cc(C(=O)N/N=C/c2ccc(O)c(OC)c2)c2ccccc2n1 | -7 | 2 | 4.9* | -1 | 2
C=CCN=C1NC(CCc2ccccc2)C(C(=O)OC)=C(C)N1C (stereo not given) | · | · | 1 | · | ·
O=[N+]([O-])c1ccc(Cl)c(-c2ccc(/C=N/n3cnnc3)o2)c1 | -9 | 0 | 5.2* | 1 | 6.0*
C#CCNC(=O)C[C@H]1C[C@@]2(C(=O)OC)C(=C[C@H](COCc3ccccc3)O[C@@H]2C)N(Cc2ccc3c(c2)OCO3)C1=O | · | · | 1 | · | ·
O=S1(=O)c2ccc(Br)cc2OC[C@H](c2ccccc2)N1Cc1ccccc1 | · | · | 0 | · | ·
CCCNC(=O)Cn1nc(C)n2c(cc3cc(F)ccc32)c1=O | -2 | · | 1 | · | ·
COC(=O)[C@]12C[C@H](CC(=O)NCc3ccc(C)o3)C(=O)N(Cc3ccc4c(c3)OCO4)C1=C[C@H](COCc1ccccc1)O[C@@H]2C | · | · | 0 | · | ·
Cc1ccc(C2=N/C(=C\N3CCCCC3)C(=O)O2)cc1 | -15 | 7 | 6.1* | -6 | 5.9*
CCOc1cccc(C=NNC(=O)C(=O)Nc2cccc(C(F)(F)F)c2)c1O | · | · | 2 | · | ·
Cc1oc2c(c1C(=O)N1CCC(C)CC1)C(=O)c1ccccc1C2=O | · | -3 | 13* | 6 | 6.0*
CC12CCC(=O)N1C(C(=O)NCCN1C(=O)S/C(=C\c3ccc(OC(F)F)cc3)C1=O)CS2 (stereo not given) | -9 | -15 | 2 | -13 | ·
COCCn1c(=NC(=O)C2COc3ccccc3O2)sc2cc(S(N)(=O)=O)ccc21 (stereo not given) | 2 | -6 | -1 | 1 | ·
CCN(CC)CCOC(=O)c1ccc(NC(=O)/C=C/c2cccs2)cc1 | -2 | -2 | 5.5* | 8 | 3
COc1ccc(/C=C(/NC(=O)c2ccccc2)C(=O)N/N=C/c2ccc3c(c2)OCO3)cc1OC | -5 | · | 6.4* | · | 5.1*
COc1ccc(/C=C(/NC(=O)c2ccccc2)C(=O)N/N=C/c2cccs2)cc1OC | -7 | -5 | 4.8* | 4 | 6.0*
Cc1ccc(/C=N/n2c(-c3ccncc3)n[nH]c2=S)o1 | 0 | 1 | 1 | 4 | ·
CCCC[n+]1ccc(-c2nc3ccc([N+](=O)[O-])cc3[nH]2)cc1 | 0 | -10 | 4.8* | -10 | 4
